Laboratory results: ChEMBL document CHEMBL5724801, “EUbOPEN Chemogenomics Library - Multiplex” (2024)
Several values for one entry are separate records, joined by “and”; a condition that tells them apart may be missing. Identical values can stand only once.

Test system: U2OS
Assay: Multiplex assay against U2OS
Assay type: toxicity, cell-based
Conditions: human
In short: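 Tubulin, mitochondrial-mass and membrane-permeability phenotypes are per cents of healthy-nucleus cells. Cells were gated by CellPathfinder machine learning into Hoechst high-intensity objects or normal cells, normal cells into healthy, pyknosed or fragmented nuclei, and pyknosed cells into mitotic or apoptotic. Before that, live cells stained at seeding with Hoechst33342, BioTracker Green Microtubule Cytoskeleton Dye, MitoTracker Red and Annexin V Alexa Fluor 680 were imaged on a CQ1 microscope at 37°C and 5% CO2 after compound addition.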

[1] = 12 h, 1 µM, compound concentration 1 uM
[2] = 12 h, 10 µM, compound concentration 10 uM
[3] = 24 h, 1 µM, compound concentration 1 uM
[4] = 24 h, 10 µM, compound concentration 10 uM
[5] = 48 h, 1 µM, compound concentration 1 uM
[6] = 48 h, 10 µM, compound concentration 10 uM

Question: Which “Population Apoptotic (%)” value [1] does the source give for CC(C)c1ccc(/C=N/NC(=O)c2ccc(O)cc2)cc1 here?
Answer: 41.67% and 26.09%

Question: And the “Population Fragmented Nuclei (%)” value [1]?
Answer: 0.58% and 4.67%

Question: What about the “Population Healthy Nuclei (%)” value [1] of the same compound?
Answer: 88.92% and 80%

Question: What about the “Population Hoechst High Intensity Objects (%)” value [1] of the same compound?
Answer: 0%

Question: What about the “Population Membrane Permeable-Phenotype (%)” value [1] of the same compound?
Answer: 2.62% and 5.83%

Question: What about the “Population Mitochondria Different-Phenotype (%)” value [1] of the same compound?
Answer: 0% and 12.5%

Question: And the “Population Mitotic Cells (%)” value [1]?
Answer: 58.33% and 73.91%

Question: And the “Population Normal (%)” value [1]?
Answer: 100%

Question: And the “Population Pyknosed Nuclei (%)” value [1]?
Answer: 10.5% and 15.33%

Question: What about the “Population Tubulin-Different-Phenotype (%)” value [1] of the same compound?
Answer: 1.64% and 1.67%

Question: What about the “Total Cell Count” value [1] of the same compound?
Answer: 343 and 150

Question: What about the “Population Apoptotic (%)” value [2] of the same compound?
Answer: 32.5% and 45%

Question: What about the “Population Fragmented Nuclei (%)” value [2] of the same compound?
Answer: 1.02% and 0%

Question: What about the “Population Healthy Nuclei (%)” value [2] of the same compound?
Answer: 88.75% and 85.4%

Question: What about the “Population Hoechst High Intensity Objects (%)” value [2] of the same compound?
Answer: 0%

Question: What about the “Population Membrane Permeable-Phenotype (%)” value [2] of the same compound?
Answer: 2.88% and 2.56%

Question: What about the “Population Mitochondria Different-Phenotype (%)” value [2] of the same compound?
Answer: 0% and 5.98%

Question: And the “Population Mitotic Cells (%)” value [2]?
Answer: 67.5% and 55%

Question: What about the “Population Normal (%)” value [2] of the same compound?
Answer: 100%

Question: And the “Population Pyknosed Nuclei (%)” value [2]?
Answer: 10.23% and 14.6%

Question: What about the “Population Tubulin-Different-Phenotype (%)” value [2] of the same compound?
Answer: 2.59% and 0%

Question: What about the “Total Cell Count” value [2] of the same compound?
Answer: 391 and 137

Question: And the “Population Apoptotic (%)” value [3]?
Answer: 30.95% and 46.15%

Question: What about the “Population Fragmented Nuclei (%)” value [3] of the same compound?
Answer: 2.35% and 1.61%

Question: And the “Population Healthy Nuclei (%)” value [3]?
Answer: 88.68% and 84.41%

Question: What about the “Population Hoechst High Intensity Objects (%)” value [3] of the same compound?
Answer: 0%

Question: And the “Population Membrane Permeable-Phenotype (%)” value [3]?
Answer: 1.69% and 3.18%

Question: And the “Population Mitochondria Different-Phenotype (%)” value [3]?
Answer: 0.48% and 8.92%

Question: What about the “Population Mitotic Cells (%)” value [3] of the same compound?
Answer: 69.05% and 53.85%

Question: What about the “Population Normal (%)” value [3] of the same compound?
Answer: 100%

Question: What about the “Population Pyknosed Nuclei (%)” value [3] of the same compound?
Answer: 8.97% and 13.98%

Question: What about the “Population Tubulin-Different-Phenotype (%)” value [3] of the same compound?
Answer: 1.69% and 0.64%

Question: And the “Total Cell Count” value [3]?
Answer: 468 and 186

Question: And the “Population Apoptotic (%)” value [4]?
Answer: 51.02% and 50%

Question: What about the “Population Fragmented Nuclei (%)” value [4] of the same compound?
Answer: 1.12% and 2.26%

Question: And the “Population Healthy Nuclei (%)” value [4]?
Answer: 89.72% and 86.44%

Question: What about the “Population Hoechst High Intensity Objects (%)” value [4] of the same compound?
Answer: 0%

Question: And the “Population Membrane Permeable-Phenotype (%)” value [4]?
Answer: 1.88% and 2.61%

Question: What about the “Population Mitochondria Different-Phenotype (%)” value [4] of the same compound?
Answer: 0% and 3.92%

Question: And the “Population Mitotic Cells (%)” value [4]?
Answer: 48.98% and 50%

Question: What about the “Population Normal (%)” value [4] of the same compound?
Answer: 100%

Question: What about the “Population Pyknosed Nuclei (%)” value [4] of the same compound?
Answer: 9.16% and 11.3%

Question: What about the “Population Tubulin-Different-Phenotype (%)” value [4] of the same compound?
Answer: 1.25% and 0%

Question: What about the “Population Apoptotic (%)” value [5] of the same compound?
Answer: 38.46% and 51.11%

Question: What about the “Population Fragmented Nuclei (%)” value [5] of the same compound?
Answer: 2.73% and 1.73%

Question: And the “Population Healthy Nuclei (%)” value [5]?
Answer: 87.74% and 85.3%

Question: And the “Population Hoechst High Intensity Objects (%)” value [5]?
Answer: 0.1% and 0%

Question: What about the “Population Membrane Permeable-Phenotype (%)” value [5] of the same compound?
Answer: 0.6% and 3.04%

Question: What about the “Population Mitochondria Different-Phenotype (%)” value [5] of the same compound?
Answer: 0.12% and 6.42%

Question: And the “Population Mitotic Cells (%)” value [5]?
Answer: 61.54% and 48.89%

Question: And the “Population Normal (%)” value [5]?
Answer: 99.9% and 100%

Question: What about the “Population Pyknosed Nuclei (%)” value [5] of the same compound?
Answer: 9.54% and 12.97%

Question: And the “Population Tubulin-Different-Phenotype (%)” value [5]?
Answer: 0.6% and 1.35%

Question: What about the “Total Cell Count” value [5] of the same compound?
Answer: 955 and 347

Question: And the “Population Apoptotic (%)” value [6]?
Answer: 46.51% and 53.12%

Question: And the “Population Fragmented Nuclei (%)” value [6]?
Answer: 4.03% and 1.37%

Question: What about the “Population Healthy Nuclei (%)” value [6] of the same compound?
Answer: 87.3% and 87.67%

Question: And the “Population Hoechst High Intensity Objects (%)” value [6]?
Answer: 0%

Question: What about the “Population Membrane Permeable-Phenotype (%)” value [6] of the same compound?
Answer: 1.15% and 3.52%

Question: What about the “Population Mitochondria Different-Phenotype (%)” value [6] of the same compound?
Answer: 0% and 5.47%

Question: And the “Population Mitotic Cells (%)” value [6]?
Answer: 53.49% and 46.88%

Question: What about the “Population Normal (%)” value [6] of the same compound?
Answer: 100%

Question: And the “Population Pyknosed Nuclei (%)” value [6]?
Answer: 8.67% and 10.96%

Question: What about the “Population Tubulin-Different-Phenotype (%)” value [6] of the same compound?
Answer: 1.39% and 0%

Question: Which results are given for O=C1NCc2ccc3c(-c4cccc(Cl)c4)c[nH]c3c21?
Answer: Population Apoptotic (%) [1]: 16.88% and 44.83%; Population Fragmented Nuclei (%) [1]: 2.23% and 1.96%; Population Healthy Nuclei (%) [1]: 76.32% and 79.08%; Population Hoechst High Intensity Objects (%) [1]: 0%; Population Membrane Permeable-Phenotype (%) [1]: 1.46% and 3.31%; Population Mitochondria Different-Phenotype (%) [1]: 0% and 8.26%; Population Mitotic Cells (%) [1]: 83.12% and 55.17%; Population Normal (%) [1]: 100%; Population Pyknosed Nuclei (%) [1]: 21.45% and 18.95%; Population Tubulin-Different-Phenotype (%) [1]: 1.46% and 2.48%; Total Cell Count [1]: 359 and 153; Population Apoptotic (%) [2]: 31.03% and 23.81%; Population Fragmented Nuclei (%) [2]: 0.99% and 2.27%; Population Healthy Nuclei (%) [2]: 79.87% and 81.82%; Population Hoechst High Intensity Objects (%) [2]: 0%; Population Membrane Permeable-Phenotype (%) [2]: 2.89% and 3.7%; Population Mitochondria Different-Phenotype (%) [2]: 0% and 15.74%; Population Mitotic Cells (%) [2]: 68.97% and 76.19%; Population Normal (%) [2]: 100%; Population Pyknosed Nuclei (%) [2]: 19.14% and 15.91%; Population Tubulin-Different-Phenotype (%) [2]: 2.07% and 0.93%; Total Cell Count [2]: 303 and 132; Population Apoptotic (%) [3]: 34.38% and 19.64%; Population Fragmented Nuclei (%) [3]: 3.92% and 1.72%; Population Healthy Nuclei (%) [3]: 66.59% and 66.09%; Population Hoechst High Intensity Objects (%) [3]: 0% and 0.57%; Population Membrane Permeable-Phenotype (%) [3]: 0.69% and 3.48%; Population Mitochondria Different-Phenotype (%) [3]: 0% and 8.7%; Population Mitotic Cells (%) [3]: 65.62% and 80.36%; Population Normal (%) [3]: 100% and 99.43%; Population Pyknosed Nuclei (%) [3]: 29.49% and 32.18%; Population Tubulin-Different-Phenotype (%) [3]: 1.73% and 2.61%; Total Cell Count [3]: 434 and 175; Population Apoptotic (%) [4]: 50% and 28.3%; Population Fragmented Nuclei (%) [4]: 4.05% and 5.47%; Population Healthy Nuclei (%) [4]: 49.22% and 53.12%; Population Hoechst High Intensity Objects (%) [4]: 0.62% and 0%; Population Membrane Permeable-Phenotype (%) [4]: 0.63% and 8.82%; Population Mitochondria Different-Phenotype (%) [4]: 0% and 8.82%; Population Mitotic Cells (%) [4]: 50% and 71.7%; Population Normal (%) [4]: 99.38% and 100%; Population Pyknosed Nuclei (%) [4]: 46.73% and 41.41%; Population Tubulin-Different-Phenotype (%) [4]: 1.27% and 1.47%; Total Cell Count [4]: 323 and 128; Population Apoptotic (%) [5]: 63.69% and 70.59%; Population Fragmented Nuclei (%) [5]: 9.74% and 8.94%; Population Healthy Nuclei (%) [5]: 47.18% and 43.58%; Population Hoechst High Intensity Objects (%) [5]: 0%; Population Membrane Permeable-Phenotype (%) [5]: 1.63% and 6.41%; Population Mitotic Cells (%) [5]: 36.31% and 29.41%; Population Normal (%) [5]: 100%; Population Pyknosed Nuclei (%) [5]: 43.08% and 47.49%; Population Tubulin-Different-Phenotype (%) [5]: 6.52% and 2.56%; Total Cell Count [5]: 390 and 179; Population Apoptotic (%) [6]: 70.56% and 84.62%; Population Fragmented Nuclei (%) [6]: 6.99% and 3.12%; Population Healthy Nuclei (%) [6]: 38.3% and 46.09%; Population Hoechst High Intensity Objects (%) [6]: 0%; Population Membrane Permeable-Phenotype (%) [6]: 2.38% and 6.78%; Population Mitotic Cells (%) [6]: 29.44% and 15.38%; Population Normal (%) [6]: 100%; Population Pyknosed Nuclei (%) [6]: 54.71% and 50.78%; Population Tubulin-Different-Phenotype (%) [6]: 10.32% and 5.08%; Total Cell Count [6]: 329 and 128
